One experiment deals with Cannabinoid receptor 2 (Homo sapiens, UniProt P34972). Briefly: Displacement of [3H]CP-55940 from human recombinant CB2 receptor expressed in HEK293 cells. Format: cell-based. (In general: Displacement assays read how much labelled ligand stays bound in the presence of the test substance.)
A further experiment concerns the target Cannabinoid receptor 1 (Homo sapiens, UniProt P21554). Briefly: Displacement of [3H]CP-55940 from human recombinant CB1 receptor expressed in HEK293 cells. Format: cell-based.
Experiment [1] concerns Jurkat. Briefly: Cytotoxicity against human Jurkat cells at 10 uM after 48 hrs by WST1 assay in presence of AM630. The format is functional, cell-based. In outline: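 Jurkat cells (2 × 10⁴ per well) in serum-free medium, after 2 h, exposed to compound (10 µM) together with CB2 antagonist AM630 (1 µM) for 48 h. Viability by WST-1 (60 min, 37 °C, A450) against solvent controls. Two experiments in triplicate.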
In general terms: Formazan colour is commonly taken as a measure of viable cells.

Experiment [2] concerns Jurkat. Nature of the experiment: Cytotoxicity against human Jurkat cells after 48 hrs by WST1 assay. Format: functional, cell-based. The gist of the method: (§1)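 Jurkat (2 × 10⁴ per well, 2 h settling) or U87MG (4 × 10³ per well, 24 h attachment) cells in serum-free medium. Exposed to compound (0.1-10 µM; DMSO stocks diluted in medium) for 48 h. Viability read by WST-1 (60 min, 37 °C, A450) against solvent controls, blank-subtracted. IC50 is the concentration giving 50% of control absorbance. Three experiments in triplicate.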

Experiment [3] is described as follows: Cytotoxicity against human U87MG cells at 10 uM after 48 hrs by WST1 assay. The format is functional, U-87MG ATCC. In outline:
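U87MG cells (4 × 10³ per well) in serum-free medium, attached 24 h, then exposed to compound at 10 µM for 48 h (DMSO stock diluted in medium). Viability inhibition by WST-1 (60 min, 37 °C, A450) compared with solvent-treated controls.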

Experiment [4] is described as follows: Cytotoxicity against human U87MG cells after 48 hrs by WST1 assay. The format is functional, cell-based. The settings on record: u-87mg atcc. The gist of the method: as §1

The source made the active and inactive calls. The rule behind the calls is not given here.

Chain of Cannabinoid receptor 1 (P21554 whole entry): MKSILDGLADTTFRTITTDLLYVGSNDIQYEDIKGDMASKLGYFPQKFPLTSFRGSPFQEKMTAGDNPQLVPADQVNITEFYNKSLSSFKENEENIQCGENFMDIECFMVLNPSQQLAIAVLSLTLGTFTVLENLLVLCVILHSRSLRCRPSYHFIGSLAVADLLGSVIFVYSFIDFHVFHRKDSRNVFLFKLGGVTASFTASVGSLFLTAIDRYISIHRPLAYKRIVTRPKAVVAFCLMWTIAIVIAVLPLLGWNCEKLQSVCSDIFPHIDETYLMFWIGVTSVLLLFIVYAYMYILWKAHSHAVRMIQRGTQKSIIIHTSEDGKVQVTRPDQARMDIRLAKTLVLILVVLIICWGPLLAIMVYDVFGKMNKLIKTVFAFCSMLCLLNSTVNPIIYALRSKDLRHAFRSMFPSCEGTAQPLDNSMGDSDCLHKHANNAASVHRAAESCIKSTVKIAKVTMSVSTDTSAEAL
Chain of Cannabinoid receptor 2 (P34972 whole entry): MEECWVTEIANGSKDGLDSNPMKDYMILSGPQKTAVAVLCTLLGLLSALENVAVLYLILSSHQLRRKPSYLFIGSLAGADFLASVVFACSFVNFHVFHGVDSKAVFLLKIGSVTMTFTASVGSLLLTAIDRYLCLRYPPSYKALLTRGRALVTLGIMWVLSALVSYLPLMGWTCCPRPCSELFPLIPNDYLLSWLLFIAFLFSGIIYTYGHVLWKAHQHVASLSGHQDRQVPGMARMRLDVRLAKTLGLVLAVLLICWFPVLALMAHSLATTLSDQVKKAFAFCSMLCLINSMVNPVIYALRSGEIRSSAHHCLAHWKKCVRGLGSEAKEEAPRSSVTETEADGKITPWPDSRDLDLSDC

What is called Ki is a dissociation constant, usually derived from enzyme kinetics or from competition with a known ligand. For `C[C@H]1CC[C@H](NC(=O)c2cc3cccnc3n(Cc3ccccc3)c2=O)CC1`, the Ki amounted to 39.8 nM at Cannabinoid receptor 2 and 5250 nM on Cannabinoid receptor 1.

For the molecule `O=C(NC1CCCCCC1)c1cc2cccnc2n(Cc2ccc(F)cc2)c1=O`, the inhibition constant (Ki) was determined as 0.7 nM at Cannabinoid receptor 2 and 9.6 nM at Cannabinoid receptor 1.

`CC1CCC(NC(=O)c2cc3cccnc3n(Cc3ccc(F)cc3)c2=O)CC1` (centres undefined): the inhibitory constant (Ki) turned out to be 0.9 nM on Cannabinoid receptor 2 and 200 nM at Cannabinoid receptor 1.

As to `COc1ccc(C(=O)c2c(C)n(CCN3CCOCC3)c3cc(I)ccc23)cc1`, the outcome in the experiment on Jurkat [1] was inactive.

In the case of `CC1CCC(NC(=O)c2cc3cccnc3n(CCN3CCOCC3)c2=O)CC1` (centres undefined), the Ki on Cannabinoid receptor 2 is 1.9 nM; on Cannabinoid receptor 1, 1000 nM.

As for `CCCCn1c(=O)c(C(=O)NC2CCCCC2)cc2cccnc21`, the Ki is 70 nM on Cannabinoid receptor 2 and 5600 nM on Cannabinoid receptor 1.

Turning to `C[C@H]1CC[C@@H](NC(=O)c2cc3cccnc3n(Cc3ccccc3)c2=O)CC1`, the Ki at Cannabinoid receptor 2 was determined as 5.8 nM; on Cannabinoid receptor 1, 1520 nM.

What is called IC50 is the concentration that gives 50% inhibition. For `CCCn1c(C)c(C(=O)c2cccc3ccccc23)c2ccccc21`, the IC50 in the experiment with Jurkat [2] was 9600 nM; in experiment [4], “Not Active”. In experiment [3], the Activity was 20%.

`CCCC(C)(C)c1ccc2c(c1)OC(C)(C)[C@@H]1CC=C(C)C[C@@H]21`: the inhibition constant (Ki) on Cannabinoid receptor 2 stood at 3 nM.

With `C[C@H]1CC[C@@H](NC(=O)c2cc3cccnc3n(Cc3ccc(F)cc3)c2=O)CC1`, the Ki on Cannabinoid receptor 2 turned out to be 0.7 nM; on Cannabinoid receptor 1, 200 nM.

As to `O=C(NC1CCCCC1)c1cc2cccnc2n(Cc2ccc(F)cc2)c1=O`, the Ki on Cannabinoid receptor 2 is 2.2 nM; at Cannabinoid receptor 1, 56 nM.

On to `O=C(NC1CCCCCC1)c1cc2cccnc2n(Cc2ccccc2)c1=O`, for which the Ki turned out to be 22 nM on Cannabinoid receptor 2 and 960 nM at Cannabinoid receptor 1.

As for `C[C@H]1CC[C@H](NC(=O)c2cc3cccnc3n(Cc3ccc(F)cc3)c2=O)CC1`, the inhibitory constant (Ki) worked out at 9 nM on Cannabinoid receptor 2 and 300 nM on Cannabinoid receptor 1.

As for `O=C(NCCc1ccc(F)cc1)c1cc2cccnc2n(Cc2ccccc2)c1=O`, the values for the Ki on Cannabinoid receptor 2 and at Cannabinoid receptor 1 were 69.8 nM and 6950 nM, respectively.

In the case of `O=C(NC1CCCCCC1)c1cc2cccnc2n(CCN2CCOCC2)c1=O`, the Ki on Cannabinoid receptor 2 turned out to be 3 nM; on Cannabinoid receptor 1 it was 18 nM.

For `O=C(NC1CCCCC1)c1cc2cccnc2n(Cc2ccccc2)c1=O`, the inhibition constant (Ki) on Cannabinoid receptor 2 was determined as 31 nM; on Cannabinoid receptor 1, 560 nM.

Turning to `CC1CCC(NC(=O)c2cc3cccnc3n(Cc3ccccc3)c2=O)CC1` (centres undefined), the Activity result with Jurkat [2] was “Dose-dependent effect”; in experiment [3], 20%. Further, the IC50 was 5980 nM in the experiment on Jurkat [2] and “Not Active” in experiment [4]. Moreover, the Ki turned out to be 7.8 nM on Cannabinoid receptor 2 and 1600 nM on Cannabinoid receptor 1.

As for `O=C(NC1CCCCC1)c1cc2cccnc2n(CCN2CCOCC2)c1=O`, the figures for the inhibition constant (Ki) on Cannabinoid receptor 2 and at Cannabinoid receptor 1 were 7.9 nM and 560 nM, respectively.

Source of the values: ChEMBL document CHEMBL1136929 (J Med Chem, 2009).
